Assay [1] has as its target Aurora kinase B (Homo sapiens) (UniProt Q96GD4). The assay is described as follows: Inhibition of recombinant human N-terminal His6-tagged Aurora B (1 to 344 residues) expressed in Escherichia coli assessed as remaining activity at 10 uM using LRRLSLGLRRLSLGLRRLSLGLRRLSLG as substrate incubated for 30 mins in presence of [gamma-33P]ATP by filter binding method relative to control.

Assay [2] deals with Serine/threonine-protein kinase mTOR (Mus musculus) (UniProt Q9JLN9). The assay is described as follows: Inhibition of mTOR in MEF cells assessed as reduction in 4E-BP1 phosphorylation at T37/46 residues at 1 uM incubated for 30 mins by immunoblot analysis. The assay is classed as cell-based. A digest of the protocol:
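Cells (MEFs, wild-type or knockout, or HeLa) kept in 10% serum, then exposed 30 min to inhibitor or vehicle at the stated level. Washed twice in ice-cold PBS and lysed in Tris lysis buffer with CHAPS, phosphatase and protease inhibitors. Lysates cleared at 18000 g and immunoblotted with phospho-specific antibodies and ECL detection. Blots are representative of three experiments.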

Assay [3] has as its target 3-phosphoinositide-dependent protein kinase 1 (Homo sapiens) (UniProt O15530). The assay is described as follows: Inhibition of recombinant human His6-tagged PDK1 (52 to 556 residues) expressed in baculovirus infected Sf21 cells assessed as remaining activity at 10 uM using PDKtide as substrate incubated for 30 mins in presence of [gamma-33P]ATP by filter binding method relative to control. In short, it runs like this: (§1)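 Robotic radiometric panel assay, 30 min at room temperature (21 °C), with 10 mM magnesium acetate. […] Compound at 1 or 10 µM. Residual activity expressed relative to compound-free control; triplicate average ± S.D.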

For assay [4] the target is unchanged. Description: Inhibition of recombinant human His6-tagged PDK1 (52 to 556 residues) expressed in baculovirus infected Sf21 cells assessed as remaining activity at 1 uM using PDKtide as substrate incubated for 30 mins in presence of [gamma-33P]ATP by filter binding method relative to control. A digest of the protocol:
as §1

For assay [5], the system named is Serine/threonine-protein kinase Sgk1 (Homo sapiens), O00141 [S422D]. Description: Inhibition of recombinant human His6-tagged SGK1 S422D mutant (60 to 431 residues) expressed in baculovirus infected Sf21 cells assessed as remaining activity at 1 uM using GRPRTSSFAEGKK as substrate incubated for 30 mins in presence of [gamma-33P]ATP by filter binding method relative to control. In short, it runs like this:
(§2)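 Incubations ran robotically for 30 min at room temperature (21 °C) under linear conditions. Results are percent activity remaining versus controls without compound, as the mean of triplicates ± S.D.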

Assay [6] has as its target T1, mTORC1 (Homo sapiens) (UniProt P42345+Q8N122+Q9BVC4). The note with it: HEK293, dose 30-1000 nM, time 30.0 min.
The target in assay [7] is Serine/threonine-protein kinase pim-2 (Homo sapiens) (UniProt Q9P1W9). The assay is described as follows: Inhibition of recombinant human N-terminal GST-tagged PIM2 (2 to 334 residues) expressed in Escherichia coli assessed as remaining activity at 10 uM using RSRHSSYPAGT as substrate incubated for 30 mins in presence of [gamma-33P]ATP by filter binding method relative to control. In short, it runs like this: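 Radiometric kinase panel run robotically at room temperature (21 °C) for 30 min, linear in time and enzyme. […] Activity is expressed as percent of control without compound, from triplicate determinations ± S.D.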
Sequence of Serine/threonine-protein kinase pim-2 (Homo sapiens) (Q9P1W9 whole entry, looked up, the tested form may be a part): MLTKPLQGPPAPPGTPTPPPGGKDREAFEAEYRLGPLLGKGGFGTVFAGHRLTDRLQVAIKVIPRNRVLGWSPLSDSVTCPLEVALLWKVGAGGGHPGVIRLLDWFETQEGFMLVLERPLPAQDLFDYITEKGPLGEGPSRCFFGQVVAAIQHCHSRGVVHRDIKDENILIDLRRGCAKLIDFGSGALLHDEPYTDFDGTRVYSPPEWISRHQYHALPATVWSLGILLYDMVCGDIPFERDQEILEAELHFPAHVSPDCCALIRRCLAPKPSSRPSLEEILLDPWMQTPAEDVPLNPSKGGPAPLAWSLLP

Assay [8] addresses Mitogen-activated protein kinase 8 (Homo sapiens) (UniProt P45983). The assay is described as follows: Inhibition of recombinant human His6-tagged JNK1alpha1 (1 to 384 residues) expressed in baculovirus infected Sf21 cells assessed as remaining activity at 10 uM using ATF2 as substrate incubated for 30 mins in presence of [gamma-33P]ATP by filter binding method relative to control. In short, it runs like this: as §1

The target in assay [9] is Tyrosine-protein kinase CSK (Homo sapiens) (UniProt P41240). The assay is described as follows: Inhibition of recombinant human N-terminal GST-tagged CSK (1 to 450 residues) expressed in Escherichia coli assessed as remaining activity at 10 uM Cdc2 peptide as substrate incubated for 30 mins in presence of [gamma-33P]ATP by filter binding method relative to control. A digest of the protocol:
as §2

The target of assay [10] is Maternal embryonic leucine zipper kinase (Homo sapiens) (UniProt Q14680). Description: Inhibition of recombinant human N-terminal GST/C-terminal His6-tagged MELK (2 to 651 residues) expressed in Escherichia coli assessed as remaining activity at 10 uM using KKLNRTLSFAEPG as substrate incubated for 30 mins in presence of [gamma-33P]ATP by filter binding method relative to control. A digest of the protocol:
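Incubation was 30 min at room temperature (21 °C) under conditions linear with time and enzyme amount. Activity is reported as percent of control lacking compound, triplicate mean ± S.D.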

Assay [11] has as its target Sphingosine kinase 2 (Homo sapiens) (UniProt Q9NRA0). The assay is described as follows: Inhibition of SPHK2 (unknown origin) assessed as remaining activity at 10 uM using sphingosine as substrate incubated for 30 mins in presence of ATP relative to control. A digest of the protocol: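 SPHK2 reaction: 10 μM sphingosine, 1 μM ATP, 50 mM Tris/HCl pH 7.5, 200 mM KCl, 5 mM MgCl2, 1 mM EGTA, 1 mM DTT, 30 min at room temperature. Kinase-Glo Plus luminescence read-out. Percentage of control activity, triplicate.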

The target in assay [12] is Ribosomal protein S6 kinase alpha-5 (Homo sapiens) (UniProt O75582). The assay is described as follows: Inhibition of recombinant human His6-tagged MSK1 (2 to 802 residues) expressed in baculovirus infected Sf21 cells assessed as remaining activity at 10 uM using GRPRTSSFAEGKK as substrate incubated for 30 mins in presence of [gamma-33P]ATP by filter binding method relative to control. In short, it runs like this: as §1
Sequence of Ribosomal protein S6 kinase alpha-5 (Homo sapiens) (O75582 whole entry, looked up, the tested form may be a part): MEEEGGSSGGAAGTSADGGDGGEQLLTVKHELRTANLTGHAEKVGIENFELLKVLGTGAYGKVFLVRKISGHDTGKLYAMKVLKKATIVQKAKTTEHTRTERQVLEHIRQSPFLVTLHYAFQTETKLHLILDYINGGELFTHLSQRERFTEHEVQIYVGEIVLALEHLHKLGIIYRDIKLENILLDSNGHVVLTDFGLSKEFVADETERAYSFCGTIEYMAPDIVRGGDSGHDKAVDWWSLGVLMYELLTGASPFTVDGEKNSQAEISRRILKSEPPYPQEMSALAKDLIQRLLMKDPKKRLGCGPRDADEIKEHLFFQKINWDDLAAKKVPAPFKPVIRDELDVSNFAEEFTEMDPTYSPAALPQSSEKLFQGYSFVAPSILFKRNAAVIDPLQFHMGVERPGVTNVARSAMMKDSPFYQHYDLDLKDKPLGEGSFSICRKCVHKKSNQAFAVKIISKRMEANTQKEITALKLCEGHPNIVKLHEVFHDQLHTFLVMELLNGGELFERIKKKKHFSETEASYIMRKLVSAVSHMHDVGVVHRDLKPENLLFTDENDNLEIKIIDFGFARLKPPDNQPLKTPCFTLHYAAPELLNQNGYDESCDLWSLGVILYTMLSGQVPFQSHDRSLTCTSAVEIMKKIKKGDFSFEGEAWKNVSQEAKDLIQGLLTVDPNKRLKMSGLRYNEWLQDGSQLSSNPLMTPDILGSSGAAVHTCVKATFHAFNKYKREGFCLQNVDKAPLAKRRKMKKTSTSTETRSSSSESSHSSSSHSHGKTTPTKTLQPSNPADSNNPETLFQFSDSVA

Assay [13] addresses T1, mTORC1 (Homo sapiens). The settings on record: HEK293, dose 100-300 nM, time 30.0 min.
The target of assay [14] is T1, mTORC1 (Homo sapiens). The note with it: HEK293, dose 30-1000 nM, time 30.0 min. This is another data set of the same source.
The target in assay [15] is T2, mTORC2 (Homo sapiens) (UniProt P42345+Q6R327+Q9BVC4+Q9BPZ7). The note with it: HEK293, dose 30-1000 nM, time 30.0 min.
Assay [16] concerns the target Casein kinase II subunit alpha (Homo sapiens) (UniProt P68400). Description: Inhibition of recombinant human N-terminal His6-tagged CK2alpha1 (2 to 391 residues) expressed in Escherichia coli assessed as remaining activity at 10 uM using RRRDDDSDDD as substrate incubated for 30 mins in presence of [gamma-33P]ATP by filter binding method relative to control. In short, it runs like this: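 Radiometric panel assay run robotically at 21 °C for 30 min, linear in time and enzyme. […] Activity is expressed as percentage of the compound-omitted control, averaged from triplicates ± S.D.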

The target in assay [17] is T2, mTORC2 (Homo sapiens). The note with it: HEK293, dose 30-1000 nM, time 30.0 min. The source holds these as a separate data set.

The source made the active and inactive calls. The rule behind the calls is not given here.

The inhibition is how much of the control response was suppressed.

Sequence of 3-phosphoinositide-dependent protein kinase 1 (Homo sapiens) (O15530 whole entry, the tested form may be a part): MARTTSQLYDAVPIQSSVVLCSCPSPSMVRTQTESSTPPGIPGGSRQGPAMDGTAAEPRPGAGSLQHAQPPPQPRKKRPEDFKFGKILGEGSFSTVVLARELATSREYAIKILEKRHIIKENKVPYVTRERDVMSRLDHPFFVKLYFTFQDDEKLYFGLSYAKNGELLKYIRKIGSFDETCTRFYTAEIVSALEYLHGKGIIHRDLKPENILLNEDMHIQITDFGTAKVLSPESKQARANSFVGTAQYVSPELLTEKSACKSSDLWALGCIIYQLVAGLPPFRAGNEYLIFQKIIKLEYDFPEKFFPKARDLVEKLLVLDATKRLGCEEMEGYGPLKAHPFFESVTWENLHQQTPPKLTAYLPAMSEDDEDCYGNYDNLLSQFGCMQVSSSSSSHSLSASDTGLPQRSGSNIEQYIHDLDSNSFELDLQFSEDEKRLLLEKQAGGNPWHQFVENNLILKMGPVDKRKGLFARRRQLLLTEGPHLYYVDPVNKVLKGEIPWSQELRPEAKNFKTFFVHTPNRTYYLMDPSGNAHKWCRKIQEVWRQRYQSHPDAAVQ
Sequence of Maternal embryonic leucine zipper kinase (Homo sapiens) (Q14680 whole entry, looked up, the tested form may be a part): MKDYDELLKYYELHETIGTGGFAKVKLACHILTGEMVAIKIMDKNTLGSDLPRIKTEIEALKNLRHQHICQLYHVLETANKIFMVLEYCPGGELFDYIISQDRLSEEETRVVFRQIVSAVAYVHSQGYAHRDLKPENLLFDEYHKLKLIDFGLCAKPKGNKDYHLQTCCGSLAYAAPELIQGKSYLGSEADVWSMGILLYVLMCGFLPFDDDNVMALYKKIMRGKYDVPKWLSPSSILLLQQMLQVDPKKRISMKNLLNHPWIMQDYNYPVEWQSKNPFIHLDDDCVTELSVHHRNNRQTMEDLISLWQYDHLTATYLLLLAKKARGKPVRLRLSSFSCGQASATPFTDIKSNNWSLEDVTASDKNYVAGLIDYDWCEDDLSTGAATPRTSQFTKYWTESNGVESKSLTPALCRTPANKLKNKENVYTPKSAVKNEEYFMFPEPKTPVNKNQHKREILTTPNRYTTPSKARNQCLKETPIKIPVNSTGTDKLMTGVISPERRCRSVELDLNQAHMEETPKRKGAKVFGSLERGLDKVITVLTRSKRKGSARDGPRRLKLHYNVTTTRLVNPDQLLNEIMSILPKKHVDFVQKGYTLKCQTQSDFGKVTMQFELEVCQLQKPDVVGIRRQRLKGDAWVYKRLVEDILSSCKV
Sequence of Mitogen-activated protein kinase 8 (Homo sapiens) (P45983 whole entry, the tested form may be a part): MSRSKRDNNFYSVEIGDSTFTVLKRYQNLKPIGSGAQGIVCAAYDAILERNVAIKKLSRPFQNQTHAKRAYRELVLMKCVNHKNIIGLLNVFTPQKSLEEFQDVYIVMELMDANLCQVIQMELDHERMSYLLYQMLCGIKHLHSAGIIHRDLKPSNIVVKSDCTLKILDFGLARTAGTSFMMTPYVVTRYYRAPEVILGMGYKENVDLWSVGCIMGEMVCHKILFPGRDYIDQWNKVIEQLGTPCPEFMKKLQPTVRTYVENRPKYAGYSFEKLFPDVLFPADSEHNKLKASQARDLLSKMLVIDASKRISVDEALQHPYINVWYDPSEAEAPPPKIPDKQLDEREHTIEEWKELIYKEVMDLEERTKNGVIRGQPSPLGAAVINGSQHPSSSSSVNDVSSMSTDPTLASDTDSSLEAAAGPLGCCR
Sequence of Serine/threonine-protein kinase Sgk1 (Homo sapiens), O00141 [S422D] (O00141 whole entry S422D, the tested form may be a part): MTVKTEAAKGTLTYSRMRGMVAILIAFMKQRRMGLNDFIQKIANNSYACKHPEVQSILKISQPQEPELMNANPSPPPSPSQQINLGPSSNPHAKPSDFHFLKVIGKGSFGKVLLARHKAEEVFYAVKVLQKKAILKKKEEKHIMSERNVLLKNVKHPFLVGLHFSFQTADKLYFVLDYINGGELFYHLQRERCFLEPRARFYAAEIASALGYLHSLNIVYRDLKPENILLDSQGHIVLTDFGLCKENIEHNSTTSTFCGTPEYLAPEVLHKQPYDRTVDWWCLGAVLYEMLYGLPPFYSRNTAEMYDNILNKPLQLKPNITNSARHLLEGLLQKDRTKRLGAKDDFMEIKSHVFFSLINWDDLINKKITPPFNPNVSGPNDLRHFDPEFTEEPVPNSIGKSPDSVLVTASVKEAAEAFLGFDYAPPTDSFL
Sequence of Sphingosine kinase 2 (Homo sapiens) (Q9NRA0 whole entry): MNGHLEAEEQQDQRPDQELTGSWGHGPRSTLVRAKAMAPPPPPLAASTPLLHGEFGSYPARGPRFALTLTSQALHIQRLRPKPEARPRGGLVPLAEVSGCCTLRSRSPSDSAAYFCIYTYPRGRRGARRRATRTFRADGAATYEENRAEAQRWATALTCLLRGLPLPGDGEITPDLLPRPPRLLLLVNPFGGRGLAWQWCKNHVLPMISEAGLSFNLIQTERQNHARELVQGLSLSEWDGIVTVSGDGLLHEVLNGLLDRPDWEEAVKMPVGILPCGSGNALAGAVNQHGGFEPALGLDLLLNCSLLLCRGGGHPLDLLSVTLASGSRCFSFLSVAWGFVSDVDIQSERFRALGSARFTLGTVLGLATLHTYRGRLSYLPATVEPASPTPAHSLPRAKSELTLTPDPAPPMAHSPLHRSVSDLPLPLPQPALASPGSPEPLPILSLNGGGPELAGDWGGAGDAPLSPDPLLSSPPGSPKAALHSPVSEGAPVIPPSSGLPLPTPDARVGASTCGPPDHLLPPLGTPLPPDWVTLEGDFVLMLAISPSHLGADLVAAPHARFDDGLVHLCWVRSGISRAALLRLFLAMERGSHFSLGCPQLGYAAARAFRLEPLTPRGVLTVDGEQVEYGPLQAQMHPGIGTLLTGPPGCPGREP
Sequence of Casein kinase II subunit alpha (Homo sapiens) (P68400 whole entry, looked up, the tested form may be a part): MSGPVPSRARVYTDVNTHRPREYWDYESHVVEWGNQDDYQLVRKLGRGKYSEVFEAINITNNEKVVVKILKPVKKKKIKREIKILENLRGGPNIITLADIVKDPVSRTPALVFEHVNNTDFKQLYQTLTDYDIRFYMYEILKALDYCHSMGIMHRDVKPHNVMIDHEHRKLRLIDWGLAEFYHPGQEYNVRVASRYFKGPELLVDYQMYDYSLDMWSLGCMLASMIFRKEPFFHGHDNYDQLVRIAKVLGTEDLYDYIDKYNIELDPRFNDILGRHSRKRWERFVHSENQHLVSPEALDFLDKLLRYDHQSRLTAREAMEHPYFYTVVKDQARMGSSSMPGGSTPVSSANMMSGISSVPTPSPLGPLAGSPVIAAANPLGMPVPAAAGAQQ
Sequence of Aurora kinase B (Homo sapiens) (Q96GD4 whole entry, the tested form may be a part): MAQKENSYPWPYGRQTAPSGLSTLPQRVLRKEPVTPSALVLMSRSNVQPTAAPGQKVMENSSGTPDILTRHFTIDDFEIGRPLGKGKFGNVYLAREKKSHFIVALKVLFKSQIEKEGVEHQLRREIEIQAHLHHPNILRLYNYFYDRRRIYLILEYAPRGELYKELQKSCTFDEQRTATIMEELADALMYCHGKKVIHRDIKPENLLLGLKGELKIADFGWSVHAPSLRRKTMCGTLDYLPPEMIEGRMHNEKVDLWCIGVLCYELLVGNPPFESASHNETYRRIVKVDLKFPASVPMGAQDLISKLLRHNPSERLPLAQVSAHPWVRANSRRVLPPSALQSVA

Take `COc1ccc(-c2ccc3c(N4CCOCC4)nc(N4C[C@@H](C)O[C@@H](C)C4)nc3n2)cc1CO` [Ku-0063794]: the Activity in [1] is 86%; in assay [3] it was 91%; in assay [4], 89%; in assay [5], 76%; in assay [7] it was 78%; in assay [8], 93%. Further, the Activity in assay [9] is 99%; in assay [10] it was 72%; in assay [11], 116%; in [12], 117%; in assay [16], 85%. For the same molecule, the inhibition result (in [2]; on mTORC1 (Homo sapiens) [14]) was “Active” each time. Also, the inhibition entry was “Dose-Dependent Effect” on mTORC1 (Homo sapiens) [6], 100% against mTORC1 (Homo sapiens) [13], “Dose-Dependent Effect” on mTORC2 (Homo sapiens) [15] and “Dose-Dependent Effect” on mTORC2 (Homo sapiens) [17].
